Source: PubChem BioAssay
The entries come from a sample that favours hits as a whole.
HKDC1 activator: HKDC1 (human) hexokinase activation; Q2TB90; recombinant HKDC1, G6PDH/diaphorase resazurin fluorescence; stronger effect = lower value; activity change, negative = activation, % at 20 µM; 0.056% of 340,000 active; AID 493187;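 active = activation of 40% or more at 20 µM, a change of -40% or lower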
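Material: in-house human HKDC1 enzyme, G6PDH and diaphorase coupling enzymes | Quantity: HKDC1 at 5 µg/mL final | Medium: Tris buffer at pH 8.0 containing MgCl2 | Compound dosing: 20 µM single dose | Schedule: 90 min reaction at room temperature, dark | Measured by: Resorufin fluorescence, 525/613 nm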
Each line names hits and unclear results; the compound was inactive in the other large screens.

Oc1ccc2ccccc2c1/C=N/c1nccs1	none
Fc1ccccc1N=C1NN=C(c2ccccc2)CS1	HKDC1 activator -82.5
Cc1ccccc1/C=C/C(=O)c1ccc([N+](=O)[O-])o1	none
CC(=O)Nc1ccc2cc3ccc(NC(C)=O)cc3nc2c1	none
O=C(Cc1ccc(Cl)cc1Cl)Nc1cccc(S(=O)(=O)Nc2ccccc2F)c1	HKDC1 activator -40.7
COC(=O)c1c(NC(C)=O)sc(Cc2ccccc2)c1C	HKDC1 activator -77
CCN(CC)C(=O)c1ccc(C(=O)c2c(C)cc(C)cc2C)cc1	none
Fc1ccc(F)c(C2=NNC(=Nc3ccccc3F)SC2)c1	HKDC1 activator -142.8
CCc1nc2sc3c(=O)[nH]cnc3c2c2c1CSC(C)(C)C2	none
CN1CCN(C2=C(Cl)C(=O)C(c3cnc(N4CCCCC4)s3)=C(Cl)C2=O)CC1	none
O=NNc1nc2ccccc2n1Cc1ccccc1	HKDC1 activator -40.1
O=Cc1[nH]c2ccccc2c1N(C(=O)CCl)c1ccccc1	none
Clc1ccc(N=c2ssnc2Cl)nc1	HKDC1 activator -194
O=C(NC(=S)NNC(=O)c1cnccn1)c1ccc(F)cc1	HKDC1 activator -48.5
O=c1cc(O)sc2ccccc12	none
Cc1cc(C)n2cc(CSc3nnc(-c4ccccc4)c(-c4ccccc4)n3)nc2n1	none
Oc1ccc(Br)cc1CNc1cccc2cccnc12	none
